Source: ChEMBL document CHEMBL2390841, “1,1-Difluoroethyl-substituted triazolothienopyrimidines as inhibitors of a human urea transport protein (UT-B): new analogs and binding model” (Bioorg Med Chem Lett, 2013)

Tests used:
Liver microsomes = assay: Metabolic stability in rat liver microsomes assessed as parent compound remaining after 30 mins; type: ADME, Microsome; details: 0.5 h
Method in brief: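 Compounds are incubated 30 min with rat liver microsomes plus NADPH, then organic-extracted and analysed by LCMS. Value is percent parent remaining.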

Urea transporter 1 = target: T1, Urea transporter 1 (Mus musculus, UniProt Q8VHL0); assay: Inhibition of UT-B in mouse acetamide-loaded erythrocyte assessed as increase of hypotonic lysis
T1 sequence (Q8VHL0 whole entry): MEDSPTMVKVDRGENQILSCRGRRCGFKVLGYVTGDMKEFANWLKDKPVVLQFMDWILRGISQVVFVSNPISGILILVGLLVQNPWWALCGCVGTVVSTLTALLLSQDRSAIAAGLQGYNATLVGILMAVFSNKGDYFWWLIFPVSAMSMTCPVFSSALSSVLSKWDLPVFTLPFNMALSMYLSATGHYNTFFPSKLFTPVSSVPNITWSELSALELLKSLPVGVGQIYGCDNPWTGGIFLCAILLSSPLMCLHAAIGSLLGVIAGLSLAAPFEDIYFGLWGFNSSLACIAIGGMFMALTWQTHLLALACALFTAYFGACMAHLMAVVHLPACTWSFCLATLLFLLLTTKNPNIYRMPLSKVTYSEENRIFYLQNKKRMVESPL
Method in brief: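 Erythrocytes preloaded with acetamide are diluted into isosmolar PBS. Hypotonic lysis is read as near-infrared light absorbance; blocking UT-B-mediated acetamide efflux increases lysis. IC50 comes from a fit to a single-site saturation model.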

Structure (SMILES) | Stability (Liver microsomes) [%] | IC50 (Urea transporter 1) [nM]
CCc1ccc(S(=O)(=O)c2nnn3c2nc(NCc2cccs2)c2sccc23)cc1 | < 5 | –
CC(F)(F)c1ccc(S(=O)(=O)c2nnn3c2nc(NCc2ccsc2)c2sccc23)cc1 | 47 | 43
CC(F)(F)c1ccc(S(=O)(=O)c2nnn3c2nc(NCc2ccco2)c2sccc23)cc1 | 14 | 353
CC(F)(F)c1ccc(S(=O)(=O)c2nnn3c2nc(NCC2CC2)c2sccc23)cc1 | 75 | > 800

The remaining lines, values ahead:

Stability (Liver microsomes) [%] | IC50 (Urea transporter 1) [nM] | Structure (SMILES)
22 | 38 | Cc1csc(CNc2nc3c(S(=O)(=O)c4ccc(C(C)(F)F)cc4)nnn3c3ccsc23)c1
79 | > 800 | CC(F)(F)c1ccc(S(=O)(=O)c2nnn3c2nc(NCc2ccccc2)c2sccc23)cc1
24 | > 800 | CC(F)(F)c1ccc(S(=O)(=O)c2nnn3c2nc(NCC2CCC2)c2sccc23)cc1
